Reference: ChEMBL document CHEMBL3877250, “Design, synthesis, and biological evaluation of (2E)-(2-oxo-1, 2-dihydro-3H-indol-3-ylidene)acetate derivatives as anti-proliferative agents through ROS-induced cell apoptosis” (Eur J Med Chem, 2016)

Tests used:
[1] = Cytotoxicity against human SW480 cells assessed as growth inhibition at 20 uM after 72 hrs by CCK-8 assay; type: functional; conditions: SW480, 72 h, read-out: GI
Method in brief: (§1)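 Cells kept in RPMI 1640 with 10% heat-inactivated fetal calf serum and 1% streptomycin/penicillin at 37 °C, 5% CO2. After compound exposure, CCK-8 was added and cells were incubated 4 h at 37 °C, then absorbance was read at 450 nm. Viability is relative to untreated cells (100%). IC50 comes from nonlinear regression, mean of three separate determinations. Single-concentration screen at 20 µM.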

[2] = Cytotoxicity against human SW480 cells after 72 hrs by CCK-8 assay; type: functional, cell-based; conditions: SW480, 72 h; method in brief: as §1
[3] = Cytotoxicity against human MDA-MB-231 cells assessed as growth inhibition at 20 uM after 72 hrs by CCK-8 assay; type: functional; conditions: MDA-MB-231, 72 h, read-out: GI; method in brief: as §1
[4] = Cytotoxicity against human SK-BR-3 cells assessed as growth inhibition at 20 uM after 72 hrs by CCK-8 assay; type: functional; conditions: SK-BR-3, 72 h, read-out: GI; method in brief: as §1
[5] = Cytotoxicity against human Saos2 cells assessed as growth inhibition at 20 uM after 72 hrs by CCK-8 assay; type: functional; conditions: SAOS-2, 72 h, read-out: GI; method in brief: as §1
[6] = Cytotoxicity against human MDA-MB-231 cells after 72 hrs by CCK-8 assay; type: functional, cell-based; conditions: MDA-MB-231, 72 h; method in brief: as §1
[7] = Antitumor activity against human HepG2 cells assessed as growth inhibition at 20 uM after 72 hrs by CCK-8 assay; type: functional; conditions: HepG2, 72 h, read-out: GI; method in brief: as §1
[8] = Cytotoxicity against human HepG2 cells after 72 hrs by CCK-8 assay; type: functional, cell-based; conditions: HepG2, 72 h; method in brief: as §1
[9] = Cytotoxicity against human HL60 cells assessed as growth inhibition at 20 uM after 72 hrs by CCK-8 assay; type: functional; conditions: HL-60, 72 h, read-out: GI; method in brief: as §1
[10] = Cytotoxicity against human L02 cells; type: toxicity, cell-based
[11] = Cytotoxicity against human L02 cells assessed as growth inhibition at 20 uM after 72 hrs by CCK-8 assay; type: toxicity, cell-based; conditions: read-out: GI; method in brief: as §1
[12] = Cytotoxicity against human HCT116 cells assessed as growth inhibition at 20 uM after 72 hrs by CCK-8 assay; type: functional; conditions: HCT-116, 72 h, read-out: GI; method in brief: as §1
[13] = Cytotoxicity against human OVCAR3 cells after 72 hrs by CCK-8 assay; type: functional, cell-based; conditions: OVCAR-3, 72 h; method in brief: as §1
[14] = Cytotoxicity against human Saos2 cells after 72 hrs by CCK-8 assay; type: functional, cell-based; conditions: SAOS-2, 72 h; method in brief: as §1
[15] = Cytotoxicity against human HCT116 cells after 72 hrs by CCK-8 assay; type: functional, cell-based; conditions: HCT-116, 72 h; method in brief: as §1
[16] = Cytotoxicity against human L02 cells after 72 hrs by CCK-8 assay; type: toxicity, cell-based; method in brief: as §1
[17] = Cytotoxicity against human SK-BR-3 cells after 72 hrs by CCK-8 assay; type: functional, cell-based; conditions: SK-BR-3, 72 h; method in brief: as §1
[18] = Cytotoxicity against human OVCAR3 cells assessed as growth inhibition at 20 uM after 72 hrs by CCK-8 assay; type: functional; conditions: OVCAR-3, 72 h, read-out: GI; method in brief: as §1
[19] = Cytotoxicity against human HL60 cells after 72 hrs by CCK-8 assay; type: functional, cell-based; conditions: HL-60, 72 h; method in brief: as §1

Q: With `CC(C)(C)OC(=O)/C=C1/C(=O)Nc2ccc(Cl)cc21` as the compound, how does the inhibition of growth at 20 µM [1] read?
A: 78.5%

Q: What about the IC50 [2] of the same compound?
A: 5.49 µM

Q: And the inhibition of growth at 20 µM [3]?
A: 87.6%

Q: And the inhibition of growth at 20 µM [4]?
A: 87.6%

Q: And the inhibition of growth at 20 µM [5]?
A: 82.3%

Q: What about the IC50 [6] of the same compound?
A: 3.11 µM

Q: And the inhibition of growth at 20 µM [7]?
A: 87.1%

Q: And the IC50 [8]?
A: 8.99 µM

Q: What about the inhibition of growth at 20 µM [9] of the same compound?
A: 94.9%

Q: And the IC50 [10]?
A: 6.18 µM

Q: What about the inhibition at 72 h, 20 µM [11] of the same compound?
A: 63.3%

Q: And the inhibition of growth at 20 µM [12]?
A: 89.7%

Q: What about the IC50 [13] of the same compound?
A: 19 µM

Q: What about the IC50 [14] of the same compound?
A: 6.51 µM

Q: What about the IC50 [15] of the same compound?
A: 5.5 µM

Q: And the IC50 at 72 h [16]?
A: 4.72 µM

Q: What about the IC50 [17] of the same compound?
A: 6.48 µM

Q: What about the inhibition of growth at 20 µM [18] of the same compound?
A: 59.4%

Q: What about the IC50 [19] of the same compound?
A: 3.16 µM
